Results as given in ChEMBL document CHEMBL4052757, “Bistacrines as potential antitrypanosomal agents” (Bioorg Med Chem, 2017).
The source made the active and inactive calls. The rule behind the calls is not given here.

Experiments:
[1] = tested on: Trypanosoma brucei brucei; assay: Antitrypanosomal activity against Trypanosoma brucei brucei TC221 after 72 hrs by alamar blue assay; format: functional; conditions: TC221, 72 h
How it was run: (§1)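 T. b. brucei TC221 bloodstream-form proliferation measured by alamarBlue (resazurin reduced to resorufin by living cells); 48 h and 72 h read-outs. IC50 derived per Räz et al. method; each compound tested in duplicate, mean of two values.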

[2] = tested on: Trypanosoma brucei brucei; assay: Antitrypanosomal activity against Trypanosoma brucei brucei TC221 after 48 hrs by alamar blue assay; format: functional; conditions: TC221, 48 h; how it was run: as §1
[3] = target: Rhodesain (Trypanosoma brucei rhodesiense) (UniProt Q95PM0); assay: Inhibition of Trypanosoma brucei rhodesiense rhodesain at 20 uM using Cbz-Phe-Arg-AMC as substrate measured for 5 mins by spectrofluorometric analysis relative to control
Chain of Rhodesain (Trypanosoma brucei rhodesiense) (Q95PM0 1-450): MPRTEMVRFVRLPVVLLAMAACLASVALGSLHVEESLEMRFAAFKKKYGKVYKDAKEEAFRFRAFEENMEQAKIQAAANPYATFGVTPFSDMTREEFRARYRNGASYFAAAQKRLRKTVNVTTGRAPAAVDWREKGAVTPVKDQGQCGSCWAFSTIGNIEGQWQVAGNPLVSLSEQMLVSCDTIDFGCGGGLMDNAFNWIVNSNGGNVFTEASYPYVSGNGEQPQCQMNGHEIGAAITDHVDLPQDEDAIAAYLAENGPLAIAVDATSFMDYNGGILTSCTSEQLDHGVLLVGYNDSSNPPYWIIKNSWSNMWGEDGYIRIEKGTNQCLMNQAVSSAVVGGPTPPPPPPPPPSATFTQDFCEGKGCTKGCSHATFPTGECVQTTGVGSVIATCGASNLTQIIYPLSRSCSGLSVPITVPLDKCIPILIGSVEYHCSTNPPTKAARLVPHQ
How it was run: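 Rhodesain in 50 mM sodium acetate pH 5.5 with 5 mM DTT, 5 mM EDTA, 200 mM NaCl; inhibitor 20 µM, substrate Cbz-Phe-Arg-AMC; AMC fluorescence (ex 380/em 460 nm) followed 5 min; activity from slopes of fluorescence vs time versus DMSO control; run in duplicate.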

[4] = target: Trypanothione reductase (Trypanosoma cruzi) (UniProt P28593); assay: Inhibition of Trypanosoma cruzi trypanothione reductase at 5 uM using 100 uM trypanothione disulfide as substrate by spectrophotometric method relative to control
Chain of Trypanothione reductase (Trypanosoma cruzi) (P28593 whole entry, looked up): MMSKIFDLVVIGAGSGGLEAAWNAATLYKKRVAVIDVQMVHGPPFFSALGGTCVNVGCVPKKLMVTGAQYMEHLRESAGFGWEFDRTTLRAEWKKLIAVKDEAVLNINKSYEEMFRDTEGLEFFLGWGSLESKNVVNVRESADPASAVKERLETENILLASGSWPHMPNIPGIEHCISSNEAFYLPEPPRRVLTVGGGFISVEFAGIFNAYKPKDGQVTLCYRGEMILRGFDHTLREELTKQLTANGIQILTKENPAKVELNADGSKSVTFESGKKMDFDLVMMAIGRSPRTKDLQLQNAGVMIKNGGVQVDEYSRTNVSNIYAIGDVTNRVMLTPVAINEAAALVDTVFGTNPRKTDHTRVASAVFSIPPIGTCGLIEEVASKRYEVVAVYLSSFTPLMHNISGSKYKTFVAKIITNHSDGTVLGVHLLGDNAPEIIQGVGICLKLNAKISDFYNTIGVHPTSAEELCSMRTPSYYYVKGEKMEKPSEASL
How it was run: (§2)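 TcTryR (about 2 nM) in 40 mM HEPES, 1 mM EDTA, pH 7.5, 100 µM NADPH; inhibitor at fixed 2 or 5 µM (screening range 1–5 µM) from DMSO stock; TS2 fixed at 40 or 100 µM; absorbance decrease monitored; percent inhibition versus DMSO control.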

[5] = target: Trypanothione reductase (Trypanosoma cruzi) (UniProt P28593); assay: Inhibition of Trypanosoma cruzi trypanothione reductase at 5 uM using 40 uM trypanothione disulfide as substrate by spectrophotometric method relative to control; how it was run: as §2
[6] = target: Trypanothione reductase (Trypanosoma cruzi) (UniProt P28593); assay: Inhibition of Trypanosoma cruzi trypanothione reductase at 2 uM using 100 uM trypanothione disulfide as substrate by spectrophotometric method relative to control; how it was run: as §2
[7] = target: Trypanothione reductase (Trypanosoma cruzi) (UniProt P28593); assay: Inhibition of Trypanosoma cruzi trypanothione reductase at 2 uM using 40 uM trypanothione disulfide as substrate by spectrophotometric method relative to control; how it was run: as §2
Trypanosoma brucei [8] = assay: Inhibition of Trypanosoma brucei trypanothione reductase at 5 uM using 100 uM trypanothione disulfide as substrate by spectrophotometric method relative to control
How it was run: (§3)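 TbTryR (about 2 nM) in 40 mM HEPES, 1 mM EDTA, pH 7.5 with 100 µM NADPH; inhibitor 5 µM from DMSO stock, fixed TS2 at 100 or 40 µM; NADPH consumption followed as absorbance decrease; inhibition relative to DMSO control.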

Trypanosoma brucei [9] = assay: Inhibition of Trypanosoma brucei trypanothione reductase at 5 uM using 40 uM trypanothione disulfide as substrate by spectrophotometric method relative to control; how it was run: as §3
Leishmania infantum = assay: Antileishmanial activity against Leishmania infantum; format: functional
J774.1 = assay: Cytotoxicity against mouse J774.1 cells after 24 hrs by alamar blue assay; format: cell-based; conditions: J774.1, 24 h
[10] = Selectivity index, ratio of IC50 for mouse J774.1 cells to IC50 for Trypanosoma brucei brucei TC221 measured after 48 hrs; format: toxicity; conditions: J774.1 cells (versus Trypanosoma brucei brucei TC221), read-out: Ratio IC50
How it was run: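 Selectivity index computed as IC50 (J774.1 macrophages, alamarBlue) divided by IC50 (T. b. brucei TC221, alamarBlue); duplicate determinations, means used.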

[11] = Stability of the compound; format: physicochemical
[12] = Mixed-type inhibition of Trypanosoma brucei trypanothione reductase assessed as enzyme-substrate complex using varying levels of trypanothione disulfide as substrate by Lineweaver-burk plot analysis
How it was run: (§4)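 TbTryR kinetics in HEPES/EDTA pH 7.5 with 100 µM NADPH; TS2 varied 20–200 µM at several inhibitor levels, DMSO control; Lineweaver-Burk plots; Ki and Ki' fitted.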

[13] = Mixed-type inhibition of Trypanosoma brucei trypanothione reductase assessed as enzyme-substrate-inhibitor complex using varying levels of trypanothione disulfide as substrate by Lineweaver-burk plot analysis; how it was run: as §4
[14] = Inhibition of trypanothione reductase
Rhodesain = Rhodesain (Trypanosoma brucei rhodesiense, UniProt Q95PM0); assay: Inhibition of Trypanosoma brucei rhodesiense rhodesain using Cbz-Phe-Arg-AMC as substrate measured for 10 mins by spectrofluorometric analysis
Chain of Rhodesain (Q95PM0 whole entry): as the sequence (Q95PM0 1-450) above

[15] = target: Rhodesain (Trypanosoma brucei rhodesiense) (UniProt Q95PM0); assay: Inhibition of Trypanosoma brucei rhodesiense rhodesain using Cbz-Phe-Arg-AMC as substrate by spectrofluorometric analysis
[16] = target: Trypanothione reductase (Trypanosoma cruzi) (UniProt P28593); assay: Inhibition of Trypanosoma cruzi trypanothione reductase at 50 uM using 100 uM trypanothione disulfide as substrate by spectrophotometric method relative to control
[17] = target: Rhodesain (Trypanosoma brucei rhodesiense) (UniProt Q95PM0); assay: Inhibition of Trypanosoma brucei rhodesiense rhodesain assessed as second-order rate constant using Cbz-Phe-Arg-AMC as substrate measured for 10 mins by spectrofluorometric analysis

SMILES | IC50 [1] [µM] | IC50 [2] [µM] | inhibition [3] [%] | inhibition [4] [%] | inhibition [5] [%] | inhibition [6] [%] | inhibition [7] [%] | inhibition (Trypanosoma brucei [8]) [%] | inhibition (Trypanosoma brucei [9]) [%] | Activity (Leishmania infantum) | IC50 (J774.1) [µM] | selectivity ratio at 48 h [10] | Stability [11] | Ki [12] [µM] | Ki [13] [µM] | inhibition [14] | IC50 (Rhodesain) [µM] | inhibition [15] | inhibition [16] [%] | K [17] [M⁻¹ s⁻¹]
c1ccc2c(NCCCCCCCNc3c4c(nc5ccccc35)CCCC4)c3c(nc2c1)CCCC3 | 0.59 | 0.16 | 44 | 51 to 55 | 66.4 | 23.2 to 25.8 | 34.4 to 37.8 | 53 | 66 | Active | – | – | – | – | – | – | – | – | – | –
C1=Cc2c(nc3ccccc3c2NCCCCCCCNc2c3c(nc4ccccc24)CCC=C3)CC1 | 0.01 | 0.01 | – | – | – | – | – | 53 | 47 | Active | 1.5 | 152 | Stable | 1.2 | 12 | Active | – | – | – | –
c1ccc2c(NCCCCCCCCNc3c4c(nc5ccccc35)CCCC4)c3c(nc2c1)CCCC3 | 0.66 | 0.4 | 87 | 64.4 to 68.5 | 73.3 to 78.3 | 28.8 to 32.9 | 45 to 46.7 | – | – | Active | – | – | – | – | – | – | 16.9 | Dose-dependent effect | 100 | –
CN1CCN(C(=O)N[C@@H](Cc2ccccc2)C(=O)N[C@H](/C=C/S(=O)(=O)c2ccccc2)CCc2ccccc2)CC1 | – | – | – | – | – | – | – | – | – | – | – | – | – | – | – | – | – | – | – | 500000
